# Measurements pooled from the literature.
# Lines come from different studies, so protocols differ.
# Cell line: DU-145
# Observed: cell growth or viability
Compound,technique,time,GI50
COc1cc(-c2ccc(-c3ccc(C(=N)N)nc3)s2)cc(OC)c1OC,,,3.45 µM
CCc1cc(CN2CCc3cc(OS(N)(=O)=O)c(OC)cc3C2)cc(CC)c1CC,WST-1,96 h,1.8 µM
COc1ccc(C(=O)/C=C/c2cccc3ccccc23)cc1S(N)(=O)=O,SRB,48 h,2.8 µM
COc1cc2c(cc1OS(N)(=O)=O)CCN(Cc1ccc(OC)c(OC)c1OC)C2,WST-1,96 h,17 µM
COc1cc2c(cc1OS(N)(=O)=O)CCN(Cc1cc(Cl)c(OC)c(OC)c1)C2,WST-1,96 h,0.04 µM
COc1ccc(C(=O)/C=C/c2ccc3ccccc3c2)cc1S(N)(=O)=O,SRB,48 h,3.3 µM
CCOc1c(OC)cc(CN2CCc3cc(O)c(OC)cc3C2)cc1OC,WST-1,96 h,0.3 µM
S=C([S][Au-][P+](CCCCCC[P+]([Au-][S]C(=S)n1cccn1)(c1ccccc1)c1ccccc1)(c1ccccc1)c1ccccc1)n1cccn1,,,1.31 µM
COc1cc2c(cc1O)CCN(S(=O)(=O)c1ccccc1OC)C2,WST-1,96 h,> 100 µM
COc1cccc(Oc2ccccc2NC(=O)CNC(=O)c2cccc3ccccc23)c1,SRB,48 h,0.708 µM
COc1cc2c(cc1O)CCN(Cc1cc(OC)c(OC)c(OC)c1)C2,WST-1,96 h,0.65 µM
COc1ccc(C(=O)/C=C/c2ccc(Cl)c(Cl)c2)cc1S(N)(=O)=O,SRB,48 h,3.5 µM
CCOc1cc(CN2CCc3cc(O)c(OC)cc3C2)cc(OCC)c1OCC,WST-1,96 h,> 100 µM
COc1ccc(C(=O)/C=C/c2ccccc2Br)cc1S(N)(=O)=O,SRB,48 h,3.3 µM
COc1cc2c(cc1O)CCN(Cc1ccc(OC)c(OC)c1OC)C2,WST-1,96 h,> 100 µM
COc1ccc(C(=O)/C=C/c2c(F)cccc2Cl)cc1S(N)(=O)=O,SRB,48 h,3.3 µM
COc1cc2c(cc1OS(N)(=O)=O)CCN(Cc1cccc(C(C)=O)c1)C2,WST-1,96 h,1.85 µM
COc1ccc(C(=O)/C=C/c2cc3c(cc2Br)OCO3)cc1S(N)(=O)=O,SRB,48 h,3.7 µM
CC(=O)O[C@H]1C(=O)[C@@]2(C)[C@H]([C@H](OC(=O)c3ccccc3)[C@]3(O)C[C@H](OC(=O)[C@H](O)[C@@H](NC(=O)c4ccccc4)c4ccccc4)C(C)=C1C3(C)C)[C@]1(OC(C)=O)CO[C@@H]1C[C@@H]2O,WST-1,96 h,0.004 µM
